The text below walks through data of ChEMBL document CHEMBL1127783, “Sugar-linked dithiocarbamates as modulators of metabolic and genotoxic properties of N-nitroso compounds” (J Med Chem, 1994).

The species named for assay [1] is Rattus norvegicus. Kind of assay: Tested in vitro for N-nitrosodimethylamine (NDMA) demethylase activity at 1 mM for 2 mM concentration of acetaldehyde. It is filed as functional. The procedure, abridged:
(§1)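 Liver microsomal fraction from untreated male Sprague–Dawley rats with NADPH-generating system. NDMA substrate 0.1–1 mM; test compound 2–20 mM or DDTC 2 mM added. Formaldehyde and acetaldehyde formed measured as (2,4-dinitrophenyl)hydrazones. Mean ± SD of three separate experiments.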

Assay [2] deals with Rattus norvegicus. Kind of assay: Tested for unchanged NDEA 24 h administration of [14C]-NDEA in urine in experiment number 1. It is filed as functional. The method in brief: (§2)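 Male Sprague–Dawley rats, fasted overnight, two per group. Inhibitor 1.5 mmol/kg ip or saline, then [14C]NDEA 28 mg/kg (5 μCi/kg) ip 1 h later, then a second inhibitor dose. Rats kept 24 h in all-glass metabolism cages, urine collected into ice-cold flask with NaOH. Total urinary radioactivity and unchanged [14C]NDEA measured after extraction with internal standard; given as % of dose.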

Assay [3] deals with Rattus norvegicus. Kind of assay: Tested for exhalation of 14CO2 of compound (1.5mmol/kg, ip) was administered 1 h before and 5 h after the treatment of [14C]NDEA (28 mg/kg, 5 microCi/kg, ip) in experiment number 2. It is filed as functional. The method in brief:
(§3)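 Male Sprague–Dawley rats (two per group) were fasted overnight. They received inhibitor or saline ip at 1.5 mmol/kg 1 h before and again after ip [¹⁴C]NDEA (28 mg/kg, 5 μCi/kg). Animals were then kept 24 h in an all-glass metabolism cage with air flow of 32 L/h. Exhaled air was dried over H₂SO₄, ¹⁴CO₂ was trapped in 1 N NaOH and counted, and the result is expressed as % of the given dose.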

The species entered for assay [4] is Rattus norvegicus. Kind of assay: Tested in vitro for N-nitrosodimethylamine (NDMA) demethylase activity at 0.1 mM for 0 mM concentration of acetaldehyde. It is filed as functional. The procedure, abridged: as §1
For assay [5], the species on record is Rattus norvegicus. Kind of assay: Tested in vitro for N-nitrosodimethylamine (NDMA) demethylase activity at 0.1 mM for 0 mM concentration of formaldehyde. It is filed as functional. The procedure, abridged: as §1
The species named for assay [6] is Rattus norvegicus. Kind of assay: Tested in vitro for N-nitrosodimethylamine (NDMA) demethylase activity at 0.1 mM for 2 mM concentration of formaldehyde. It is filed as functional. The method in brief: as §1
The species named for assay [7] is Rattus norvegicus. Kind of assay: Tested in vitro for N-nitrosodimethylamine (NDMA) demethylase activity at 0.1 mM for 2 mM concentration of acetaldehyde. It is filed as functional. The procedure, abridged: as §1
Assay [8] has as its system Rattus norvegicus. Kind of assay: Tested for exhalation of 14CO2 of compound (1.5mmol/kg, ip) was administered 1 h before and 5 h after the treatment of [14C]NDEA (28 mg/kg, 5 microCi/kg, ip) in experiment number 1. It is filed as functional. The method in brief:
as §3

The species named for assay [9] is Rattus norvegicus. Kind of assay: Tested in vitro for N-nitrosodimethylamine (NDMA) demethylase activity at 0.5 mM for 2 mM concentration of acetaldehyde. It is filed as functional. The procedure, abridged: as §1
In assay [10] the test system is Rattus norvegicus. Kind of assay: Tested for urinary excretion of radioactivity of compound (1.5 mmol/kg, ip) was administered 1 h before and 5 h after the treatment of [14C]-NDEA (28 mg/kg, 5 microCi/kg, ip) in experiment number 2. It is filed as functional, organism-based. The procedure, abridged:
as §2

Assay [11] is filed under the species Rattus norvegicus. Kind of assay: Tested in vitro for N-nitrosodimethylamine (NDMA) demethylase activity at 0.5 mM for 2 mM concentration of formaldehyde. It is filed as functional. The procedure, abridged:
as §1

The species named for assay [12] is Rattus norvegicus. Kind of assay: Tested in vitro for N-nitrosodimethylamine (NDMA) demethylase activity at 1 mM for 2 mM concentration of formaldehyde. It is filed as functional. The procedure, abridged: as §1
For assay [13], the system named is Rattus norvegicus. Kind of assay: Tested for urinary excretion of radioactivity of compound (1.5mmol/kg, ip) was administered 1 hr before and 5 hr after the treatment of [14C]-NDEA (28 mg/kg, 5 microCi/kg, ip) in experiment number 1. It is filed as functional, organism-based. The procedure, abridged: as §2

As for `CCN(CC)C(=S)[S-].[Na+]` [DITIOCARB SODIUM], the Acetaldehyde is 0.06 nM (mg of protein)-1 in the assay listed under Rattus norvegicus [1], 0 nM (mg of protein)-1 in the assay listed under Rattus norvegicus [4], 2.2 nM (mg of protein)-1 in the assay filed under Rattus norvegicus [7] and 0.6 nM (mg of protein)-1 in the assay listed under Rattus norvegicus [9]. The “Unchanged NDEA” value in the assay on Rattus norvegicus [2] stood at 15.7%. Further, the “Exhal+B1718ation of 14CO2” value amounted to 20.5% in the assay with Rattus norvegicus [3] and 17.2% in the assay with Rattus norvegicus [8]. The Formaldehyde in the assay listed under Rattus norvegicus [5] is reported as 4.8 nM (mg of protein)-1; in the assay filed under Rattus norvegicus [6] it was 0.6 nM (mg of protein)-1; in the assay filed under Rattus norvegicus [11] it was 0.3 nM (mg of protein)-1; in the assay filed under Rattus norvegicus [12], 0 nM (mg of protein)-1. Further, the Radioactivity in urine with Rattus norvegicus [10] worked out at 17.8%; in the assay on Rattus norvegicus [13], 20.7%.
